# Measurements: PMC3572549 (Bioorganic & medicinal chemistry, 2012)
# Key:
# [1] = tested on: cellular microtubules in A-10 cells; assay: Loss of cellular; assay type: cell-based, rat; conditions: for Effect on cellular microtubules (in words): concentrations as high as 10 or 40 µM
# In short: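 Rat aortic smooth muscle A-10 cells were exposed to DMSO vehicle or test compound for 18 h, fixed in cold methanol, and stained for β-tubulin by indirect immunofluorescence. […] It is reported as mean ±SD of 3–4 independent experiments.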
# MDA-MB-435 cells = assay: Cell cycle distribution by flow cytometry; assay type: cell-based, human; conditions: 44.1 nM or 73.5 nM, 18 h
# [2] = tested on: purified porcine brain tubulin; assay: Preliminary study of inhibition of tubulin polymerization; assay type: biochemical; conditions: porcine brain tubulin 2.5 mg/mL, absorbance at 340 nm, 37 °C
# In short: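 Porcine brain tubulin (2.5 mg/mL) was incubated with test compound, colchicine or DMSO vehicle. Polymerization was followed turbidimetrically as absorbance at 340 nm at 37 °C.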
# mitotic spindles = assay: Formation of aberrant mitotic spindles; assay type: cell-based; conditions: data not shown
# Water solubility = assay type: physicochemical
Compound,Effect on cellular microtubules (in words) [1],Effect on mitotic spindles (mitotic spindles),also measured
"COc1ccc(Nc2nc(N)nc3[nH]c4ccccc4c23)cc1 [Compound 4, N^4-(4-Methoxyphenyl)-9H-pyrimido[4,5-b]indole-2,4-diamine]",inactive,–,–
"COc1ccc(N(C)c2nc(N)nc3[nH]c4ccccc4c23)cc1 [Compound 6, N^4-(4-Methoxyphenyl)-N^4-methyl-9H-pyrimido[4,5-b]indole-2,4-diamine]",active,caused the formation of aberrant mitotic spindles,"Effect on cell cycle distribution (MDA-MB-435 cells): accumulation of cells in the G2/M phase of the cell cycle; Inhibition of tubulin assembly (initial study, in words) [2]: potent inhibitor of tubulin assembly; Effect on interphase microtubule network (immunofluorescence) ([1]; 500 nM 6, 18 h incubation): extensive loss of the interphase microtubule network"
"COc1ccc(N(C)c2nc(N)nc3[nH]c4ccccc4c23)cc1.Cl [Compound 6·HCl, 4-((4-Methoxyphenyl)(methyl)amino)-9H-pyrimido[4,5-b]indol-2-aminium chloride]",–,–,Solubility in water (Water solubility): freely soluble in water
"COc1ccc(N(C)c2nc(NC(=O)C(C)(C)C)nc3[nH]c4ccccc4c23)cc1 [Compound 7, N-{4-[(4-Methoxyphenyl)(methyl)amino]-9H-pyrimido[4,5-b]indol-2-yl}-2,2-dimethylpropanamide]",inactive,–,–
"COc1cccc(N(C)c2nc(N)nc3[nH]c4ccccc4c23)c1 [Compound 10, N^4-(3-Methoxyphenyl)-N^4-methyl-9H-pyrimido[4,5-b]indole-2,4-diamine]",inactive,–,–
"COc1cc(Nc2nc(N)nc3[nH]c4ccccc4c23)cc(OC)c1OC [Compound 12, N^4-(3,4,5-Trimethoxyphenyl)-9H-pyrimido[4,5-b]indole-2,4-diamine]",inactive,–,–
"Cc1ccc(N(C)c2nc(N)nc3[nH]c4ccccc4c23)cc1 [Compound 13, N^4-Methyl-N^4-(4-methylphenyl)-9H-pyrimido[4,5-b]indole-2,4-diamine]",inactive,–,–
"CCN(c1ccc(OC)cc1)c1nc(N)nc2[nH]c3ccccc3c12 [Compound 14, N^4-Ethyl-N^4-(4-methoxyphenyl)-9H-pyrimido[4,5-b]indole-2,4-diamine]",active,caused the formation of aberrant mitotic spindles,–
"CCOc1ccc(N(C)c2nc(N)nc3[nH]c4ccccc4c23)cc1 [Compound 15, N^4-(4-Ethoxyphenyl)-N^4-methyl-9H-pyrimido[4,5-b]indole-2,4-diamine]",active,caused the formation of aberrant mitotic spindles,–
